Assay outcomes (PubChem BioAssay)
RORa activator: RORA (human) activation; P35398; CHO-K1 Gal4-RORA LBD luciferase reporter, luminescence; percent increase over mock-subtracted basal signal; activation, % at 10 µM; 65,000 tested, 1.5% active; AID 560;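 active = activation above the mean of all tested compounds plus 3 SD, cut at about 49% in these data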;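 note: 0% = DMSO-treated RORA cells and 100% = added signal equal to DMSO minus mock-transfected cells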
D1 allo mod: D1 dopamine receptor (human) allosteric modulation; HEK293 D1, CRE-luciferase, dopamine EC30 potentiation; actives deviate in either direction; B-score at 10 µM; 58,000 tested, 5.9% active; P21728;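 active = luminescence count or its row- and column-corrected plate score outside the 99.7% band of the plate's sample wells, on either side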
SF1 activator: activates the human nuclear receptor SF-1 | activation, % at 10 µM | CHO-K1 Gal4-SF-1 LBD luciferase reporter; % increase over DMSO SF-1-specific signal | 65,000 tested, 1.9% active;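 active = activation above the mean activation of all tested compounds plus 3 SD, cut at about 50% in these data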
Target sequence (Q13285 whole entry, looked up, the tested form may be a part): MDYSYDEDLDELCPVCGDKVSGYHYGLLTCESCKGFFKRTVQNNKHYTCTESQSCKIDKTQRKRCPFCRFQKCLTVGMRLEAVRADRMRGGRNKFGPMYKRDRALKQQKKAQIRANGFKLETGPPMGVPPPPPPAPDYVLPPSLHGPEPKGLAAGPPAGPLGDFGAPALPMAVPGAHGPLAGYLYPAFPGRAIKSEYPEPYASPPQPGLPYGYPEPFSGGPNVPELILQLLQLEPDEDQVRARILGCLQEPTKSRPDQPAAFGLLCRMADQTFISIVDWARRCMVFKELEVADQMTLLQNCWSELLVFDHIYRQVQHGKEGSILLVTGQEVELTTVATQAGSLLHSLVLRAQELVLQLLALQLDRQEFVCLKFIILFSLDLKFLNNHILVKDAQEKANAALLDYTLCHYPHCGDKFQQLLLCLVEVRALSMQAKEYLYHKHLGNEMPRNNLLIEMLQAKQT
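Compound – one dose, 10 µM compound, 1% DMSO · Test system – transient Gal4-SF-1 LBD reporter, CHO-K1 · Input – 4,000 cells in each well · Read-out basis – percent activation relative to DMSO median and mock-transfected background · Replicates – single measurement per compound · Technique – steady-glow luciferase luminescence, read after 15 min reagent incubation · Timing – 20 h compound treatment, 37 °C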
JNK3 inh: JNK3 (human) kinase inhibition | P53779 | purified JNK3 kinase activity, HTS | inhibition, % at 8 µM | 60,000 tested, 0.61% active | AID 746; in the data active = inhibition above about 17%;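 note: 0% = DMSO and 100% = reference inhibitor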
HEK293 NFkB inh: lowers PMA/ionomycin-induced NF-kB signal in HEK293 cells; 62,000 tested, 0.21% active; HEK-293 NF-kB luciferase reporter, luminescence; inhibition, % at 3 µM; AID 465;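 active = inhibition above the mean of all tested compounds plus 3 SD, cut at about 40% in these data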;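 note: 0% = stimulated DMSO wells and 100% = 10 µM reference inhibitor 5653914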
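System: NF-kB luciferase reporter HEK-293 cells | Replication: Single test | Control set: DMSO vs reference inhibitor | Evaluation: % inhibition | Schedule: 1 h pretreatment, 16 h stimulation, 37 °C | Probe or stimulus: PMA with ionomycin | Compound dosing: One dose, 3 µM | Detection: Luciferase luminescence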
Active calls of the source: *; · = not tested or not shown. Compounds with a hit are over-represented: about 7.9% of the library has one in this group of screens.

SMILES | RORa activator | D1 allo mod | SF1 activator | JNK3 inh | HEK293 NFkB inh
C=CCc1ccccc1OCC(O)Cn1ccnc1C (stereo not given) | -2 | -1.9 | 14 | 5 | 8
COc1ccc(-c2nc(-c3ccccc3OC)no2)cc1OC | 56* | -0.042 | 44 | -2 | 1
CCN(CC)S(=O)(=O)c1ccc(Br)c(OC)c1 | 5 | · | -9 | -3 | 3
Cc1nc(C)c(C(=O)C2=C(O)C(=O)N(CCCN(C)C)C2c2ccco2)s1 (stereo not given) | 6 | 0.0032 | 3 | 4 | 22
O=C(Nc1ccc2c(c1)OCCO2)C1CCCN(S(=O)(=O)c2cnc[nH]2)C1 (stereo not given) | -2 | -0.059 | 15 | 0 | 13
Cn1c(=O)c2c(SCC(=O)N3CCC(Cc4ccccc4)CC3)nc(C3CC3)nc2n(C)c1=O | -15 | -5.7* | -4 | 3 | 21
O=C(Nc1ccc2c(c1)OCO2)c1noc2c1CCCCC2 | 14 | -4.4* | 18 | -1 | -32
c1csc(-c2ccc3ccccc3n2)c1 | 26 | 1.1 | 79* | -2 | -12
Nc1c(C(=O)NCc2ccco2)sc2nc3c(cc12)C(=O)CCC3 | 7 | -0.59 | 31 | 3 | -2
CCS(=O)(=O)c1ccc2oc(SCC(=O)NCCC3=CCCCC3)nc2c1 | -22 | -0.12 | -16 | 5 | 11
CCC(=O)Nc1ccc2oc(-c3cccc(C)c3)nc2c1 | -28 | -3.4* | -45 | 4 | -34
N#Cc1nc(-c2ccco2)oc1NCCCN1CCOCC1 | 12 | -0.25 | 6 | -2 | -3
O=C(CSc1nnc2ccccn12)NC(=O)NC1CCCCC1 | 5 | -5.5* | 5 | -6 | 7
CC(C)C(=O)Nc1cccc(-c2nc3ccccc3o2)c1 | 24 | -0.63 | 52* | -6 | -2
O=c1[nH]c(=S)c2c(n1-c1ccccc1)CCC2 | -6 | 0.29 | -30 | 18* | 7
c1ccc(CNc2ncnc3c2ncn3C2CCCCO2)cc1 (stereo not given) | 68* | 0.22 | 60* | · | -14
CC1(C)CC(=O)C(C=Nc2ccc3c(c2)OCO3)=C(O)C1 | 65* | -0.77 | 72* | -9 | 3
CCOC(=O)CC(=O)CSc1nc2c(cc1C#N)CCCCC2 | 19 | -0.84 | 59* | 0 | ·
Cn1c(=O)n(C/C=C/c2ccccc2)c(=O)c2c1nc1n2CCCN1c1ccc(F)cc1 | 5 | -1.8 | -7 | 4 | 3
COc1ccc(Cl)c(N2CCN(CCCNC(=O)Nc3ccc(C)cc3)CC2)c1 | -6 | · | 13 | -1 | 18
O=C(Nc1scc(-c2ccccc2)c1C(=O)O)c1ccco1 | 17 | -0.34 | -4 | -3 | 3
Cc1ccccc1Nc1nc(N)nc(COC(=O)c2cccn2C)n1 | 60* | 2.3 | 66* | -3 | -46
COc1ccccc1-c1noc(-c2ccco2)n1 | 28 | -0.97 | 46 | 0 | -28
CCn1c(SCC(=O)Nc2cc(OC)ccc2OC)nnc1C1CCCCC1 | -8 | 1.2 | 4 | -7 | 12
CCn1nccc1C(=O)Nc1ccc(Cl)cc1Cl | 31 | 0.47 | 67* | -4 | 11
SMILES | RORa activator | D1 allo mod | SF1 activator | JNK3 inh | HEK293 NFkB inh
COc1ccc(C)cc1NC(=O)c1cc2c(C)nc3ccccc3c2o1 | -1 | 0.87 | -9 | -16 | 13
COc1nc(-c2ccccc2)ccc1-c1noc(-c2cccs2)n1 | 48 | 0.48 | 49 | -4 | -1
O=S(=O)(NC1CC2CCC1C2)c1ccc(Br)s1 (stereo not given) | -13 | 0.54 | -8 | · | 11
CC(=O)c1ccc(NC(=O)c2noc3c2CCCCC3)cc1 | 50* | -2.1 | 32 | 4 | -31
Clc1ccc(-c2nnc(N3CCCC3)nn2)cc1 | 55* | -2.5* | 41 | · | -24
COc1cccc(-c2cc(C(=O)Nc3cnn(Cc4ccc(F)cc4)c3)no2)c1 | -15 | -3* | 8 | 7 | -1
c1ccc(CSCc2cn3ccsc3n2)cc1 | 58* | -1.1 | 54* | 3 | -21
Cc1ccc2c(c1)C(N1CCCC1=O)CC(c1ccco1)N2 (stereo not given) | 52* | -4.4* | 58* | -7 | -28
N#Cc1cc2c(nc1SCC(=O)N1CCCCC1)CCCC2 | -3 | 0.95 | -13 | -3 | 12
O=C1OCCC1Sc1nnc(-c2ccc3c(c2)OCO3)n1-c1ccccc1 (stereo not given) | 0 | -3.8* | -4 | -4 | 3
COc1ccc(-n2c(C)nc3c(cnn3-c3ccc(C)c(C)c3)c2=O)cc1 | 65* | -0.91 | 40 | -7 | 10
Fc1cccc(NCc2cn3ccccc3n2)c1 | 45 | -1.7 | 72* | -1 | -54
Cc1ccc(S(=O)(=O)c2c(N)n(CCN3CCOCC3)c3nc4ccccc4nc23)cc1C | 9 | 1.1 | -9 | 6 | 6
N#Cc1c2n(cnc1=O)CCCCC2 | · | -0.71 | · | · | ·
COc1ccc(OCCSc2nnnn2C2CCCCC2)cc1 | -4 | 1.9 | -1 | -4 | 20
Cc1ccc2[nH]c(=O)c(CN(Cc3ccco3)C(=O)c3cccs3)cc2c1 | -16 | -1.1 | -3 | -6 | 1
Cc1cc(/C=N/n2cnnc2)c(C)n1-c1cc(Cl)ccc1Cl | -12 | 0.58 | 4 | 4 | 24
O=S(=O)(c1ccc2c(c1)OCCO2)N(Cc1ccc(F)cc1)Cc1nnc(-c2cccs2)o1 | 2 | -1.8 | -7 | 4 | 7
Cc1oc(-c2ccccc2)nc1C(=O)OCC(=O)NC(=O)NCC(C)C | -13 | -0.026 | 7 | -2 | -8
Cc1cc(C(=O)OCC(=O)N2c3ccccc3CC2C)c(C)o1 (stereo not given) | -3 | -0.66 | -4 | 4 | 16
CCOC(=O)c1cnn2c(C)cc(-c3ccccc3)nc12 | 43 | -0.032 | 65* | 1 | -19
COc1ccccc1-c1nc(C#N)c(NCc2ccc(F)cc2)o1 | 24 | -0.067 | 5 | -3 | 15
Nc1ccccc1NC1=CC(=O)CC(c2ccco2)C1 (stereo not given) | 21 | 0.029 | 5 | -7 | 6
Cn1nnc(NC(=O)c2cccc(OCc3ccccc3)c2)n1 | 54* | -0.022 | 48 | 5 | 6
CSc1ccccc1NC(=O)c1cnccn1 | -21 | 1.4 | -2 | 2 | 0
SMILES | RORa activator | D1 allo mod | SF1 activator | JNK3 inh | HEK293 NFkB inh
COc1ccc(Nc2nc(C)c3ccccc3n2)cc1 | 55* | 0.3 | 99* | -4 | -17
COc1ccc(Cl)cc1-c1n[nH]c(=S)o1 | -6 | 0.34 | 22 | 37* | 12
COCCNC(=O)c1cc2c(=O)n(C)c3ccccc3c2n1C | -2 | 1.1 | -11 | 0 | 11
CCCc1ccc(OCc2ccc(C(=O)N3CCN(c4ccccn4)CC3)o2)c(OC)c1 | 50* | -0.075 | 5 | 3 | -13
O=C(O)CSc1nnc(-c2ccc(S(=O)(=O)N3CCCC3)cc2)n1Cc1ccco1 | -1 | -4.1* | -14 | 6 | 3
Cc1onc(-c2ccccc2)c1C(=O)N1CC(C)OC(C)C1 (stereo not given) | 4 | 0.68 | -1 | 3 | 18
Cc1ccc(-n2ncc3c(NCc4ccccc4)ncnc32)cc1 | 61* | -0.51 | 62* | 0 | -24
